We go through 98 compounds from ChEMBL document CHEMBL4513216, “Probing the Open Global Health Chemical Diversity Library for Multistage-Active Starting Points for Next-Generation Antimalarials” (ACS Infect Dis, 2020).

The data set can be described thus: Toxicity liver stage against HepG2, at 10uM. Type of data set: cell-based. The arrangement: test concentration 10 uM, cell line HepG2-A16-CD81EGFP. The following applies: human, HepG2-A16-CD81EGFP cells; read-out: INHIBITION
An outline of the steps:
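Uninfected HepG2-A16-CD81EGFP cells, 3 × 10^3 per well, 1536-well, plated on prespotted compound at 10 μM final, parasite-free screening media added to match infected plates; puromycin 10 μM positive, DMSO 0.5% negative; run in parallel with 48 h PbLuc assay at 37 °C, 5% CO2; viability by CellTiter-Glo luminescence, normalized to controls.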

As to `CN1CSC[C@H]1C(=O)N1CCC(Cc2ccccc2F)CC1`, the cytotoxicity at 10 µM was found to be 1.01%. As for `c1ccc2oc(N3CCC(c4nncn4C4CC4)CC3)nc2c1`, the cytotoxicity at 10 µM was determined as 12.7%. As for `CCc1nc(C2CCCN2C(=O)c2nccnc2N)no1` (stereo not drawn), the figure is -18.7%; as for `Cc1ccc(CNC(=O)CNCC2CCN(CCO)CC2)s1`, 6.89%. Take `COCCOCC(=O)Nc1ccc(C)cc1Br`: the cytotoxicity at 10 µM is -6.99%. Take `c1cc(-c2nnn3c2COC(CNCc2nccs2)C3)ccn1` (stereo not drawn): the cytotoxicity at 10 µM was determined as 1.94%.

On to `Cc1ccc(NC2CCN(C(=O)c3cc4c(s3)CCC4)CC2)nn1`, for which the cytotoxicity at 10 µM is -3.48%. The result for `Cc1ccc(C(O)CN(C)Cc2cnn(C)c2)cc1C` (stereo not drawn) reads -5.37%. As for `O=C(c1ccccn1)N1C[C@H]2CC[C@@H](C1)N(C(=O)CCc1cccs1)C2`, the figure is -9%. As for `CC(C)C(C(=O)NCc1ccccc1-n1cccn1)N(C)C` (stereo not drawn), the figure is -3.17%. With `Cn1ccc2c(C(=O)N3CCCC(c4nnc[nH]4)C3)cccc21` (stereo not drawn), the cytotoxicity at 10 µM stood at 1.92%.

Take `CCN(CC)c1ccc(CNC(=O)c2cnc(C)cn2)cn1`: the cytotoxicity at 10 µM was 6.21%. Take `c1nc2n(c1CN1CCCC1)CCN(C1CCOCC1)CC2`: the cytotoxicity at 10 µM is -71.1%. The result for `Cn1cc(C2(C)CN(Cc3ccc(O)c(Cl)c3)CCO2)cn1` (stereo not drawn) reads -4.12%; that for `Cn1c2ncccc2c(=O)n1CC(=O)Nc1ccc(F)c(F)c1`, 16.5%; that for `Cc1n[nH]c2c1C(c1ccncc1)SCC(=O)N2` (stereo not drawn), 4.96%. As for `CCn1cc(NC(=O)NCC2(N3CCOCC3)CCSC2)cn1` (stereo not drawn), the cytotoxicity at 10 µM was -17.1%. As for `CC1CN(Cc2noc(C3CC3)n2)CCN1Cc1nccn1C` (stereo not drawn), the figure is -10%; as for `CNc1cncc(C2CCCN2C(=O)c2ccc3oc(=O)n(C)c3c2)n1` (stereo not drawn), -1.57%; as for `Cc1noc(C)c1CCC(=O)NCC1(O)CCCN(c2ccccn2)C1` (stereo not drawn), -3.95%. The result for `Cc1ccccc1N1CCN(C(=O)c2cnc(C3CC3)nc2)C(C)C1` (stereo not drawn) reads 2.09%. As for `Cc1nc(C(C)(C)C)sc1C(=O)NCCn1cccn1`, the figure is -3.17%; as for `Cc1nc(C)n(CC2CCCN(Cc3nc(C)c(C)o3)C2)n1` (stereo not drawn), -2.68%. `c1ccc2c(NC3CCc4ncnn4C3)ncnc2c1` (stereo not drawn): the cytotoxicity at 10 µM is 7.21%.

As to `CN1CCCC[C@@H]2[C@H]1[C@@H](c1ccccc1)CCN2C(=O)c1ccccn1`, the cytotoxicity at 10 µM was -14.7%. With `COc1ccnc(N2CCN(C(=O)N3CCOCC3)CC2)n1`, the cytotoxicity at 10 µM was -1.64%. As for `CC(C)C1SCC(=O)Nc2c1c(O)nn2C1CCCC1` (stereo not drawn), the figure is 1.4%; as for `CC(C)CNC(=O)c1ccc2c(=O)n(-c3ccccc3)cnc2c1`, -5.52%; as for `CN1C(=O)CCC12CCCN(C(=O)c1ccncc1F)C2` (stereo not drawn), 11%. For `O=C(O)c1c[nH]c2cc(NS(=O)(=O)c3ccc(Cl)cc3F)ccc12`, the cytotoxicity at 10 µM was -1.2%.

Regarding `CSCc1cccc(S(=O)(=O)NCc2cnn(C)c2C)c1`, the cytotoxicity at 10 µM was 13.7%. As to `Cn1c(-c2ccccc2Cl)nc2cc(C(=O)NCC3(C)COC3)cnc21`, the cytotoxicity at 10 µM was 1.59%. For the compound `Cn1cnc2cc(C(=O)NS(=O)(=O)CC3CCCC3)ccc21`, the cytotoxicity at 10 µM was -3.2%. As for `CCS(=O)(=O)NCC(=O)Nc1cc(CC(C)(C)C)n[nH]1`, the figure is 5.01%.

Turning to `c1cc(CN2CCCC3(CCN(CC4CCCO4)CC3)C2)n[nH]1` (stereo not drawn), the cytotoxicity at 10 µM is -101%.

`Cc1nc2cc(C(=O)N3CCCC(n4cncn4)C3)ccc2n1C` (stereo not drawn): the cytotoxicity at 10 µM was -8.26%. The result for `OCCCN(CCc1cccc(F)c1)C1CC1` reads -8.9%. As to `CCc1nc(CNc2ccc(F)cc2I)no1`, the cytotoxicity at 10 µM came to 3.36%.

Take `CC1CN(C)c2ccccc2CN1C(=O)c1cc(C#N)cn1C` (stereo not drawn): the cytotoxicity at 10 µM was 14.6%. The result for `CCS(=O)(=O)N1CCC2(CCCN(Cc3ccc(F)c(F)c3)C2=O)C1` (stereo not drawn) reads 17.6%; that for `COc1cccc(C2CC(=O)Nc3c2c(=O)n(C)c2ncnn32)c1` (stereo not drawn), -0.549%. Consider `Cn1c(=O)ccn(CC(=O)Nc2cnccc2O)c1=O`, for which the cytotoxicity at 10 µM was determined as 2.13%. As to `CS(=O)(=O)N1CCC(Nc2ccc(C#N)c(C(F)(F)F)c2)CC1`, the cytotoxicity at 10 µM came out at 6.85%. As for `Cc1ccc(CN(C)C(=O)CN2CCCC(Cn3cncn3)C2)cc1` (stereo not drawn), the figure is -6.41%. Consider `Cc1n[nH]cc1CNC(C)c1cccc(N2CCCC2=O)c1` (stereo not drawn), for which the cytotoxicity at 10 µM was found to be 6.05%. For the compound `CN(C)C(=O)[C@H]1CCS(=O)(=O)[C@@H]2CN(c3ncc(F)cn3)C[C@H]12`, the cytotoxicity at 10 µM was -100%. `COc1cnc(C2(O)CCN(C(=O)c3cccnc3)CC2)c(OC)n1`: the cytotoxicity at 10 µM came out at 0.41%. Turning to `O=C(CN1CCCC(Cn2cncn2)C1)NCc1ccco1` (stereo not drawn), the cytotoxicity at 10 µM is -0.587%.

`CCn1cc(NC(=O)NCC(C)N(C)C)cn1` (stereo not drawn): the cytotoxicity at 10 µM was -18.8%. The result for `Cc1cc(NCCN)nc2ccccc12` reads 2.09%; that for `CCCc1nc(C(C)(C)NC(=O)C2CC(=O)N(C3CCCC3)C2)no1` (stereo not drawn), -0.734%. The result for `CCN(C)C[C@@H]1CN(S(=O)(=O)c2cccc(Cl)c2)C[C@@H]1CO` reads -8.3%. With `CNC(=O)Cc1noc(-c2cc3c(s2)CCCCCC3)n1`, the cytotoxicity at 10 µM is 3.76%. As for `Cc1cc(C2CCCN(CCCS(C)(=O)=O)C2)n[nH]1` (stereo not drawn), the figure is -13.2%; as for `COCC1CN(C(C)=O)CCN(c2cc(C)ncn2)C1` (stereo not drawn), 4.96%. As for `COc1ccccc1NC(=O)Cc1c(C)nc2c(c1C)c(=O)[nH]n2C`, the figure is -1.68%. The result for `CCC[C@@H]1CN(Cc2cnc(-c3cccs3)nc2)C[C@H]1C(=O)O` reads -22.9%; that for `CCn1cnnc1C1CCN(C(=O)c2ccc(C(=O)OC)s2)CC1`, -8.16%. As to `COCC(=O)N1CCOCC2(CCN(Cc3cccs3)C2)C1` (stereo not drawn), the cytotoxicity at 10 µM is -6.16%. As for `CCn1cnnc1CNc1nc(C)nc2scc(CC(C)C)c12`, the figure is -3.17%. Turning to `Cc1nc(C)n(CC2CCCN(CCC(=O)N3CCCCC3)C2)n1` (stereo not drawn), the cytotoxicity at 10 µM stood at 3.9%. On to `COc1cccc(CC(=O)N2CCCC(n3nc(C)cc3C)C2)c1` (stereo not drawn), for which the cytotoxicity at 10 µM was 0.441%. As for `CCCOCCn1ncc(N2CCc3ccccc3C2)cc1=O`, the figure is 2.63%. Turning to `CN(C)c1ccc(NC(=O)NCC2CCOC2)cn1` (stereo not drawn), the cytotoxicity at 10 µM is -6.8%. The result for `c1ccc(NCc2cnc3n2CCN(C2CCOC2)CC3)nc1` (stereo not drawn) reads -70.5%; that for `Cc1cc(CN2C[C@@H]3COC[C@]3(CN(C)C)C2)no1`, 4.81%. As for `Cc1cnc(CN2CCOC(Cn3nc(C)nc3C)C2)cn1` (stereo not drawn), the figure is 1.46%; as for `O=C1CC2(CCN(C(=O)C3CCCCC3)C2)Nc2ccccc2N1` (stereo not drawn), 9.13%.

Regarding `COc1ccc(CN2C[C@@H]3COC[C@]3(COc3cccnc3)C2)cc1`, the cytotoxicity at 10 µM was -18.4%. As for `Cc1cc(-n2nc(C)nc2-c2cn(CCN)nn2)ccn1`, the figure is 7.55%. As for `COCC[C@]1(O)CCN(S(=O)(=O)c2ccc(C)cc2OC)C[C@H]1C`, the figure is 11.4%; as for `COc1cc(C)c(-c2ccc(F)c3c2OC(CN)C3)cc1C` (stereo not drawn), 20.3%; as for `CN(Cc1ccc(F)cc1)CC1(O)CCN(C(=O)c2ccncc2)C1` (stereo not drawn), -2.25%. For `COCCN1CCC(NCc2cccc(C)c2)C1` (stereo not drawn), the cytotoxicity at 10 µM amounted to 2.76%. As for `CCN(C(=O)CN1CCN(CC(C)O)CC1)C1=CCCCC1` (stereo not drawn), the figure is 8.67%; as for `COc1ccc(CNC2CCN(CCc3ccncc3)CC2)cc1O`, -10.5%; as for `CN(C)c1cc(CNC(=O)c2ccc(=O)[nH]n2)ccn1`, 0.962%. The result for `Cc1ccccc1CN(C)C(=O)CN1CCOC(Cn2cncn2)C1` (stereo not drawn) reads -1.07%; that for `CN1CCC(N(Cc2ccncc2)C(=O)COCC2CCCCO2)CC1` (stereo not drawn), -150%; that for `Cc1cc(C(=O)N2CCN(C(=O)CCC3CCCCC3)CC2)n(C)n1`, -3.06%. As for `Cn1cccc1C(=O)N1C[C@@H]2COC[C@]2(CNS(C)(=O)=O)C1`, the cytotoxicity at 10 µM was 4.38%. As for `c1cncc(-c2ccc3c(c2)C2(CCNCC2)CC3)c1`, the figure is 4.59%; as for `Cc1cc(C(F)(F)F)nc(C2CCCN2S(C)(=O)=O)n1` (stereo not drawn), 2.68%; as for `N#Cc1cc(Cn2cnc(C3CCC3)cc2=O)ccc1F`, -0.908%. As to `O=C(NCCCn1ccnc1)N1CCCC1c1ccsc1` (stereo not drawn), the cytotoxicity at 10 µM was -6.04%. `CC(C)c1cccc(CSc2nnc(CN3CCCC3=O)o2)n1`: the cytotoxicity at 10 µM was 3.59%. The result for `CCc1ccc(C(=O)NCc2cccc(S(=O)(=O)NC)c2)o1` reads -2.31%; that for `Cc1csc(C2CCCCN2C(=O)c2cc(C3CC3)[nH]n2)n1` (stereo not drawn), -11.6%. The result for `CC(C)S(=O)(=O)N1C[C@H]2OC(=O)N(CCc3cccc(Cl)c3)[C@H]2C1` reads 0.642%. As for `CC(C)(C)c1cc(=O)n2c(n1)SCC(C(=O)NCc1ccco1)C2` (stereo not drawn), the cytotoxicity at 10 µM is -15.1%. Take `CCN(CC)C(C)CNC(=O)c1cccnc1Oc1cccnc1` (stereo not drawn): the cytotoxicity at 10 µM was -2.09%. The result for `Cc1nc(C)n(CC2CN(CCOc3cccc(F)c3)CCO2)n1` (stereo not drawn) reads -12.7%. As to `CN1CCCC1c1cncc(C(=O)NCC2CC2)n1` (stereo not drawn), the cytotoxicity at 10 µM is -8.41%. `CC(C)N1CCC2(CC1)CN(C)C(=O)C[C@H]2C(F)(F)F`: the cytotoxicity at 10 µM is -160%. The result for `Cc1c(F)cc(C(=O)O)cc1S(=O)(=O)Nc1cccc(C(F)F)c1` reads -1.35%. As for `N#Cc1ccc(S(=O)(=O)NCCn2ccnc2)cc1Cl`, the figure is 22.5%. As for `O=C(N1CCCC1)N1CCC(c2nccn2Cc2cscn2)CC1`, the cytotoxicity at 10 µM was found to be 4.8%.

On to `Cc1nc(NCc2cccnc2)c2c(n1)c(C)nn2C`, for which the cytotoxicity at 10 µM is -3.42%.
